We go through two compounds from ChEMBL document CHEMBL4613315, “Design of First-in-Class Dual EZH2/HDAC Inhibitor: Biochemical Activity and Biological Evaluation in Cancer Cells” (ACS Med Chem Lett, 2020).

A short description of test [1]: Cell cycle arrest in human RH4 cells assessed as G2/M accumulation at 28 uM incubated for 72 hrs by propidium iodide staining based flow cytometry (reference value: 18.9 %). In kind it is functional. In general terms: In flow cytometry, cells or beads pass a laser one at a time.
Another test concerns the target Histone deacetylase 2 (Homo sapiens, UniProt Q92769).
A short description of test [2]: Cytotoxicity against human RH4 cells assessed as reduction in cell viability at 20 uM incubated for 96 hrs by CellTiter-Glo Luminescent cell viability assay relative to control. It is filed as functional. As to conditions: Rh4, 96 h. The essentials: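 Viability of U937 (5–25 μM) and RH4 (5–35 μM) cells after 48, 72 and 96 h of treatment at increasing concentrations.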
For orientation: ATP-based viability assays read luminescence as a measure of living cells.

The target in the next test is Histone deacetylase 1 (Homo sapiens, UniProt Q13547). Kind of test: Inhibition of human recombinant HDAC1 using AMC-K(Ac)GL as substrate by fluorescence based assay.
Test [3] addresses T1, Histone-lysine N-methyltransferase EZH2 (Homo sapiens, UniProt Q15910). The test is described as follows: Inhibition of human EZH2 using core histone as substrate incubated for 1 hr by fluorescence based assay.
Target sequence in this assay (Q15910 whole entry): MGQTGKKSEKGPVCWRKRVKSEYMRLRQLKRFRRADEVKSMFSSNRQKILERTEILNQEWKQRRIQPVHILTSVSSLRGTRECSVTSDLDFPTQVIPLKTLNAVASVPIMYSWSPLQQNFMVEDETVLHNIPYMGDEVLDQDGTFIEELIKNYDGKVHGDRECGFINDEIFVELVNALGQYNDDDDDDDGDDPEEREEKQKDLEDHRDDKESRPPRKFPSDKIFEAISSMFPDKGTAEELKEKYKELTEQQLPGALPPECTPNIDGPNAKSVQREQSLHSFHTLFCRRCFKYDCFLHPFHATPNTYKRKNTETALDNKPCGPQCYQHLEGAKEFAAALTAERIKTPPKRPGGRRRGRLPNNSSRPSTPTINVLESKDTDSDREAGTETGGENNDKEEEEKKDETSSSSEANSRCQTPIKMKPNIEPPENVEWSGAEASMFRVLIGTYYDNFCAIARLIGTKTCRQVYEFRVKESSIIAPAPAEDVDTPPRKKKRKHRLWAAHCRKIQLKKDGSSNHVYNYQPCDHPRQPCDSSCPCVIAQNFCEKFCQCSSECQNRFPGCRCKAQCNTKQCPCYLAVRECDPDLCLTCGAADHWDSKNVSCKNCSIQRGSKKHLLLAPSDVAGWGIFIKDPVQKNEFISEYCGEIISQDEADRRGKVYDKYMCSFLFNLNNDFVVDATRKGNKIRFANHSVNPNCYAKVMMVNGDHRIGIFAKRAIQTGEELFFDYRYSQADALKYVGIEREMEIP
In test [4] the test system is U-937. The test is described as follows: Induction of differentiation of human U937 cells assessed as increase in CD11b level at 10 uM incubated for 72 hrs by flow cytometry analysis. In kind it is functional. In short, it runs like this: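 U937 cells were treated for 72 h at 10 and 25 μM, and surface CD11b expression was measured as a differentiation marker.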
Test [5] has as its target T2, Protein deacetylase HDAC6 (Homo sapiens, UniProt Q9UBN7).
T2 sequence (Q9UBN7 whole entry): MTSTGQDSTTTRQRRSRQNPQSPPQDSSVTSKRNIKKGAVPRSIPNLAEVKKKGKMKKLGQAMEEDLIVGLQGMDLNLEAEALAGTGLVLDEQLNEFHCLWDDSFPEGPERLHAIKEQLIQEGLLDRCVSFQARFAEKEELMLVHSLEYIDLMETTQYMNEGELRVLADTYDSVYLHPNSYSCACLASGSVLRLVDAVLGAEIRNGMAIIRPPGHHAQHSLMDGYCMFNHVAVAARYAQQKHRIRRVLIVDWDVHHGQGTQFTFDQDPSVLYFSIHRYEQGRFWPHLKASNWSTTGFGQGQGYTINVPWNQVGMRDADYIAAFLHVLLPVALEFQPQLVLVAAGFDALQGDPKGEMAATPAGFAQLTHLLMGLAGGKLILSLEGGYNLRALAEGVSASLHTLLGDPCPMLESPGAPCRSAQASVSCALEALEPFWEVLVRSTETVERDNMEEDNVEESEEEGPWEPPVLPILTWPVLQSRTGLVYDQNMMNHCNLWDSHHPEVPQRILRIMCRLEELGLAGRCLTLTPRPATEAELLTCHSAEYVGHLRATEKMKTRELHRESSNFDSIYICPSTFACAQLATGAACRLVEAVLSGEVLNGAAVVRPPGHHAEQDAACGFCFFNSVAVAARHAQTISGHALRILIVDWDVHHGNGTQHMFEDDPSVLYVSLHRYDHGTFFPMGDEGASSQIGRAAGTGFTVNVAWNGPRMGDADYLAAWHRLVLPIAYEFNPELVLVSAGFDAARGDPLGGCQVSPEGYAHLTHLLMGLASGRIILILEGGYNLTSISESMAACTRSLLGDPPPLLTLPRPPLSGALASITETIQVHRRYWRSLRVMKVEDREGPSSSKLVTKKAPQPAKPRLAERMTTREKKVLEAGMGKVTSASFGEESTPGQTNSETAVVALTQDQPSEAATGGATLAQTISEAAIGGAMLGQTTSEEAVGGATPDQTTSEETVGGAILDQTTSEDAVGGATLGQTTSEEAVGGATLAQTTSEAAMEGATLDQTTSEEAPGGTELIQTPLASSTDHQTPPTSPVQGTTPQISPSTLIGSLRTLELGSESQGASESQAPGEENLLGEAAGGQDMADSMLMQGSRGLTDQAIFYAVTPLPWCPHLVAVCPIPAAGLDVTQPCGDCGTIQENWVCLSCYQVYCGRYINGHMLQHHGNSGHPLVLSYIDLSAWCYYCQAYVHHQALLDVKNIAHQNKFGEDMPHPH
The test is described as follows: Inhibition of human recombinant HDAC6 using AMC-K(Ac)GL as substrate by fluorescence based assay.

Test [6] concerns U-937. The test is described as follows: Cell cycle arrest in human U937 cells assessed as increase in subG1 accumulation incubated for 72 hrs by propidium iodide staining based assay. In kind it is functional.
Test [7] concerns U-937. Kind of test: Cell cycle arrest in human U937 cells assessed as subG1 accumulation at 10 uM incubated for 72 hrs by propidium iodide staining based flow cytometry (reference value: 4.9 %).
The nature of test [8]: Induction of apoptosis in human RH4 cells assessed as viable cells at 14 uM incubated for 72 hrs by annexin V-FITC staining based flow cytometry (reference value: 86.6 %). In kind it is functional. Conditions: Rh4, 72 h, read-out: Activity.
The target of test [9] is T3, Histone deacetylase (Homo sapiens) (UniProt Q13547+O15379+Q9UBN7+Q92769+Q9UQL6+Q8WUI4+Q9BY41+Q96DB2+P56524+Q9UKV0+Q969S8). Kind of test: Inhibition of HDAC in human U937 cells assessed as Ac-H3 level at 50 uM incubated for 96 hrs by Western blot analysis (reference value: 1). In kind it is cell-based. As to conditions: U-937.
Test [10] has as its target T1, Histone-lysine N-methyltransferase EZH2. Kind of test: Inhibition of EZH2 in human U937 cells assessed as H3K27me3 level at 50 uM in presence of vorinostat incubated for 120 hrs by Western blot analysis (reference value: 1). It is filed as cell-based. Conditions: U-937. The essentials: (§1)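 U937 leukemia cells given EZH2 inhibitor 50 μM together with HDAC inhibitor 0.5 μM; Western blot at 96 and 120 h for H3K27me3 or acetyl-H3, actin as loading control; densitometry normalized to loading control then to DMSO vehicle.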
Target sequence in this assay (Q15910 whole entry, looked up): as the sequence (Q15910 whole entry) above
Background: A western blot detects proteins with antibodies after separation by electrophoresis.

The nature of test [11]: Cytotoxicity against human RH4 cells assessed as combinational index measured at fraction affected value of 0.63 in presence of vorinostat at 50 uM incubated for 72 hrs by CellTiter-Glo Luminescent cell viability assay. In kind it is functional. In short, it runs like this: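 Viability after 72 h of single-agent or combined treatment with the HDAC inhibitor (0.05–0.25 μM) and the EZH2 inhibitor. EZH2 inhibitor range: U937 5–25 μM; RH4 10–50 μM. Synergy was assessed by combination index and isobologram analysis.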

For test [12], the target named is T1, Histone-lysine N-methyltransferase EZH2. The test is described as follows: Inhibition of EZH2 in human U937 cells assessed as H3K27me3 level at 50 uM in presence of vorinostat incubated for 96 hrs by Western blot analysis (reference value: 1). In kind it is cell-based. As to conditions: U-937. The essentials:
as §1
Target sequence in this assay (Q15910 whole entry, looked up): as the sequence (Q15910 whole entry) above

Test [13] deals with T4, Protein deacetylase HDAC6 (Homo sapiens) (UniProt Q9UBN7).
T4 sequence (whole entry): T2 sequence (Q9UBN7 whole entry)
The test is described as follows: Inhibition of HDAC6 in human RH4 cells assessed as acetylated alpha-tubulin level at 50 uM incubated for 96 hrs by Western blot analysis. In kind it is cell-based.

Test [14] deals with T1, Histone-lysine N-methyltransferase EZH2. The test is described as follows: Inhibition of EZH2 in human U937 cells assessed as H3K27me3 level at 50 uM incubated for 96 hrs by Western blot analysis. In kind it is cell-based. As to conditions: U-937.
Target sequence in this assay (Q15910 whole entry, looked up): as the sequence (Q15910 whole entry) above
Test [15] is described as follows: Cytotoxicity against human RH4 cells assessed as reduction in cell viability at 50 uM incubated for 72 hrs by CellTiter-Glo Luminescent cell viability assay relative to control. It is filed as functional. As to conditions: Rh4, 72 h.
Test [16] deals with T3, Histone deacetylase (Homo sapiens). The test is described as follows: Inhibition of HDAC in human U937 cells assessed as Ac-H3 level at 50 uM incubated for 120 hrs by Western blot analysis (reference value: 1). It is filed as cell-based. Conditions: U-937.

The IC50 is the concentration needed to halve the response being measured. A word on the inhibition: it is the drop in the measured response relative to a control, in per cent.

Histone deacetylase 1, sequence (Q13547 whole entry): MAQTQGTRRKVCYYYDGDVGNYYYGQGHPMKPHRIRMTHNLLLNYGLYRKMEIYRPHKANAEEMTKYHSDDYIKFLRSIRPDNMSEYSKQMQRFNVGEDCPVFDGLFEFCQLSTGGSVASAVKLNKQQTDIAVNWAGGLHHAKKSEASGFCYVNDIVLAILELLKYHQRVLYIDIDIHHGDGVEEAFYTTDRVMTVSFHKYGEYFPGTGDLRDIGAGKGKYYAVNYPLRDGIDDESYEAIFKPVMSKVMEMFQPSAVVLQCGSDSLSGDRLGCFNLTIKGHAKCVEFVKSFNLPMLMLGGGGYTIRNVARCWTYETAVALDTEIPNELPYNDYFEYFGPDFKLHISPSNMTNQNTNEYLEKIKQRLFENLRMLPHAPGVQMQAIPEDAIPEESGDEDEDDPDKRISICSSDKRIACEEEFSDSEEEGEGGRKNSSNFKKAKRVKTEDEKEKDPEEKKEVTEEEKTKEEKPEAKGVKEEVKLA
Histone deacetylase 2, sequence (Q92769 whole entry): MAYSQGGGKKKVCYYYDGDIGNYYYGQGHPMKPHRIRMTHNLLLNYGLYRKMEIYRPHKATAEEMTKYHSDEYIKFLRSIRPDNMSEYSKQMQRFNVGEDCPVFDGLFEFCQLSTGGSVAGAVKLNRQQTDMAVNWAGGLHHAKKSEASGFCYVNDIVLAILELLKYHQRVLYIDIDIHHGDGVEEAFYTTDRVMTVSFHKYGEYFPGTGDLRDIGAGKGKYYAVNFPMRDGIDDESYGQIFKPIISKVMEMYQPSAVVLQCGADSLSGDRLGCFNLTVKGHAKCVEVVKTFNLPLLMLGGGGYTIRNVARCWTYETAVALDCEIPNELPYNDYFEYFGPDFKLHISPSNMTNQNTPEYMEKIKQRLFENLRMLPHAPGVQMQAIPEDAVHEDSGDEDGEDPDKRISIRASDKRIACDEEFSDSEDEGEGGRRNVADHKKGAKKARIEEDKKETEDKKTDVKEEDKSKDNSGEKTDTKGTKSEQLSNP

`Cc1cc(C)c(CNC(=O)c2cc(C)n(-c3cccc(NC(=O)CCCCCCC(=O)NO)c3)c2C)c(=O)[nH]1`: the Activity in test [1] was 6.4%; in the test on U-937 [6], “Dose-dependent effect”; in the test on U-937 [7], 8.2%. Further, the concentration for half-maximal inhibition (IC50) against Histone deacetylase 2 came to 1.33 µM; at Histone deacetylase 1 it was 0.43 µM; in [3], 7.37 µM; in [5], 0.005 µM. In addition, the inhibition at 20 µM in test [2] is above 60%. Besides, the “fold change (FC)” value in the test on U-937 [4] stood at 2. The viability at 14 µM in [8] came to 82.5%.
`Cc1cc(C)c(CNC(=O)c2cc(C)n(-c3ccccc3)c2C)c(=O)[nH]1`: the fold change (FC) is 1.4 in [9]; 0.6 in [10]; 1.1 in test [12]; 1.4 in test [13]; 0.9 in test [14]; 0.7 in test [16]. Further, in [11], the CI is recorded as 0.54. Further, the IC50 in [3] came out at 5.78 µM. Besides, the inhibition at 50 µM in test [15] is above 30%.
